Source: publication PMC3983359 (Journal of Medicinal Chemistry, 2014)
Entries after “also recorded” stand apart in the source; their conditions may differ. Where a name gives a salt, the structure may show the parent alone.

What was measured:
[1] = PAMPA passive permeability; format: in vitro ADME
[2] = Mouse liver microsome stability; format: in vitro ADME
[3] = tested on: B. subtilis 168; assay: Membrane damage assessment; format: cell-based, Bacillus subtilis; conditions: 15 min incubation, up to 10-fold MIC, Syto9/propidium iodide
How it was run: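 B. subtilis membrane integrity assessed by fluorescence microscopy with Syto9, which stains all cells, and propidium iodide, which enters only compromised cells. […] Stained cells were counted.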

[4] = Compound stability in aqueous media and buffers; format: physicochemical; conditions: pH range 2–9, PBS and HEPES
[5] = target: T1, human PPTase (Homo sapiens, UniProt Q9NRN7); assay: Gel-based PPTase assay with the human enzyme; format: biochemical; conditions: concentrations up to 125 μM
T1 sequence (Q9NRN7 1-309): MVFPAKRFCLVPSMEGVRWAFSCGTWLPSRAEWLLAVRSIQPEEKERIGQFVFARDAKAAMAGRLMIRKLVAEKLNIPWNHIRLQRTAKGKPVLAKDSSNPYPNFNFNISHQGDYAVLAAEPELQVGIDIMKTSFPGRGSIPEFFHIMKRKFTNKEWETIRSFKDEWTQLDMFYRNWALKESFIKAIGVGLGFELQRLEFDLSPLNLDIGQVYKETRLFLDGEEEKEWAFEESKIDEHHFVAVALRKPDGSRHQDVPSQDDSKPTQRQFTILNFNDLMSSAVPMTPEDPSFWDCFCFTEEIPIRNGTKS

[6] = tested on: E. coli BW25113; assay: Checkerboard synergy experiment with PAβN; format: cell-based, Escherichia coli; conditions: top concentrations tested
How it was run: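 Checkerboard broth dilution in E. coli BW25113 combining test compound with PAβN over concentration grids. Resazurin added (10 μL, 0.7% w/v) and incubated a further 4 h at 37 °C; purple wells scored as no metabolically active bacteria. At each test-compound concentration, the lowest PAβN concentration halting growth was recorded. FIC index was estimated as combined potency relative to the single components.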

[7] = tested on: E. coli; assay: MIC determination, broth dilution, E. coli; format: cell-based, Escherichia coli; conditions: E. coli K12 and BW25113
How it was run: (§1)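 Bacterial MIC followed NCCLS M07 broth microdilution. Test compound in DMSO (1 μL) added to 50 μL cation-adjusted Mueller Hinton II broth, then ~1 × 10^3 cfu from overnight liquid culture. Incubated at 30–37 °C for 16–20 h. MIC taken as the first well without visible growth. For imaging, 0.7% w/v resazurin (10 μL) added, then 4 h at 37 °C.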

[8] = tested on: HepG2 cells; assay: HepG2 cytotoxicity counterscreen; format: cell-based, human; conditions: cellular ATP content, CellTiter-Glo, 48 hr
[9] = tested on: clinical strains of MRSA; assay: MIC against clinical strains of S. aureus; format: cell-based, Staphylococcus aureus; conditions: all strains tested
[10] = tested on: B. subtilis; assay: MIC determination, broth dilution, B. subtilis; format: cell-based, Bacillus subtilis; conditions: broth dilution, resazurin
How it was run: as §1

[11] = tested on: E. coli JW0451 (ΔacrB); assay: Broth dilution with efflux-defective E. coli mutant; format: cell-based, Escherichia coli
How it was run: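 Broth microdilution: test compound in DMSO (1 μL) added to 50 μL cation-adjusted Mueller Hinton II broth, then ~1 × 10^3 cfu inoculum from overnight culture. Incubated at 30–37 °C for 16–20 h. MIC scored visually as the first well without growth. Efflux-defective ΔacrB strain JW0451 tested alongside wild-type BW25113.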

[12] = In vivo PK in male CD1 mice; set-up: species or system mouse
[13] = target: CYP2D6 (Homo sapiens, UniProt P10635); assay: CYP2D6 inhibition; format: in vitro ADME; conditions: 2D6, 3 μM, substrate dextromethorphan
Chain of CYP2D6 (P10635 whole entry): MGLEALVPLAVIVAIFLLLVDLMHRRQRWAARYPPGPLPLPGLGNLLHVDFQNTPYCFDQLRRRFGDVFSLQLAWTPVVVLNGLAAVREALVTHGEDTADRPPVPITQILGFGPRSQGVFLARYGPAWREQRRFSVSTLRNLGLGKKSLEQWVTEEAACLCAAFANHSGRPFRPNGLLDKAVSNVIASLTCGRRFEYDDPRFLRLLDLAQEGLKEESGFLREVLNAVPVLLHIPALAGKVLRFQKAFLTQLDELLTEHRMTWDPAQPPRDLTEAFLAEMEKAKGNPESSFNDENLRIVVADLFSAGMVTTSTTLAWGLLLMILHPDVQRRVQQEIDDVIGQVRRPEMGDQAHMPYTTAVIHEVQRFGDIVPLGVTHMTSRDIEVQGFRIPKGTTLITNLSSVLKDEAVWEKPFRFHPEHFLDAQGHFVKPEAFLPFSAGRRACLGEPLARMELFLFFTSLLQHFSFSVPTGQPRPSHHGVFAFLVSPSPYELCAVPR

[14] = tested on: P. aeruginosa; assay: MIC determination, broth dilution, P. aeruginosa; format: cell-based, Pseudomonas aeruginosa; conditions: ATCC9028
How it was run: as §1

[15] = tested on: S. aureus BK2395 (PFGE USA500); assay: Mouse model of S. aureus septicemia; format: in vivo; conditions: 55 30 mpk, vancomycin 50 mpk; 4, 24, 48 hours post infection
[16] = tested on: Candida albicans; assay: MIC determination, broth dilution, fungi; format: cell-based; conditions: C. albicans ATCC90028 and ATCC96901
How it was run: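 Fungal MIC followed NCCLS M27 broth microdilution against fluconazole-sensitive and fluconazole-resistant C. albicans strains. Inoculum was made by suspending 2-day-old colonies in RPMI 1640, ~1 × 10^3 cfu per well, with test compound in DMSO. Incubated at 30–37 °C for 48 h. MIC read visually as the first well without growth.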

[17] = tested on: S. aureus and B. subtilis; assay: Minimum bactericidal concentration determination; format: cell-based

COc1ccnc(NC(=S)N2CCN(c3ncc(C(F)(F)F)cc3Cl)CC2)c1 [Compound 55, 4-(3-Chloro-5-(trifluoromethyl)pyridin-2-yl)-N-(4-methoxypyridin-2-yl)piperazine-1-carbothioamide Trifluoroacetate]
PAMPA [1]: 1122 × 10^–6 cm/s
microsomal stability without NADPH ([2]; absence of NADPH cofactor, 1 h): completely stable
half-life ([2]; mouse, liver microsomes, microsomal stability (T1/2, min), mouse liver microsomes, with NADPH): 49.5 min
bacterial cell membrane integrity [3]: continued cellular viability
degradation in aqueous media, buffers and mouse plasma [4]: no signs of degradation
inhibition of the human PPTase [5]: no inhibition; also recorded: null activity
antibacterial activity of the single compound against BW25113 [6]: neither compound alone was found to possess antibacterial activity
growth inhibition of E. coli [7]: No growth inhibition
cytotoxicity (HepG2), IC50 [8]: inactive
spread of potencies over the panel of clinical isolates [9]: ≤ 3 fold
concentration inhibiting the growth of B. subtilis [10]: 1.7 µg/mL
lowest concentration to which the ΔacrB strain is susceptible ([11]; E. coli JW0451, lesion in acrB locus): 12.5 µg/mL
lowest concentration inhibiting bacterial growth (Figure 4B) ([11]; legend: disruption of tolC): 12 µM
adverse clinical observations ([12]; iv 3 and ip 30 mg/kg, 24 h period): did not result in any adverse clinical observations
time for which exposure exceeds the in vitro antibacterial MIC value ([12]; total drug concentration): over 8 h
CYP inh (3 μM) (%) [13]: 25 (2D6) %
growth inhibition of P. aeruginosa [14]: No growth inhibition
survival in mouse sepsis model [15]: did not increase survival
growth inhibition of fungal organisms [16]: No growth inhibition
type of antibacterial activity [17]: bactericidal activity
